Source: ChEMBL document CHEMBL1641520, “Design, synthesis, and biological evaluation of novel water-soluble N-mustards as potential anticancer agents” (Bioorg Med Chem, 2011)
Active and inactive are the calls of the source. No cut-off for these calls is given here.

Legend:
MX1 [1] = assay: Cytotoxicity against human MX1 cells after 72 hrs by SRB assay; type: functional, cell-based; details: MX1, 72 h
Procedure, shortened: (§1)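 MX-1 breast and HCT-116 colon carcinoma cells exposed to compound for 72 h; growth measured by sulforhodamine B assay. IC50 from median-effect analysis of dose-effect data at six or seven concentrations.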

U-87MG ATCC = assay: Anticancer activity against human U87MG cells xenografted in athymic mouse assessed as tumor suppression at 30 mg/kg, iv Q2D for 6 days; type: functional, organism-based; parameters: dose 30 mg/kg
Procedure, shortened: (§2)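 Athymic nu/nu nude mice (male, ≥6 weeks, 20–24 g) carrying human tumor xenografts; dosing iv via tail vein, Q2D, in vehicle of DMSO/Tween 80/saline (50:40:160 µL). Dose level is the maximal tolerated dose determined beforehand. Tumor volume by caliper (length × width × height or width). Body weight taken as total minus tumor weight (1 mm³ = 1 mg). n = 4–5 mice.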

Nucleic Acid = assay: Binding affinity to Escherichia coli plasmid EGFP-N1 DNA at 1 to 10 uM after 22 hrs by alkaline agarose gel shift assay; type: nucleic-acid assay
Procedure, shortened: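 Purified pEGFP-N1 plasmid DNA (1500 ng) incubated with compound (1–20 µM) in 3 mM NaCl/1 mM sodium phosphate pH 7.4/1 mM EDTA for 2 h at 37 °C. Linearized with BamHI, ethanol-precipitated, denatured in 0.5 N NaOH-10 mM EDTA. Run on 0.8% alkaline agarose gel at 4 °C, 18 V for 22 h. Ethidium bromide stain; cross-linked double-stranded DNA scored against single-stranded DNA.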

[2] = Cell cycle arrest in human H1299 cells assessed as accumulation at S phase at 10 uM after 24 hrs by propidium iodide staining-based flow cytometry; type: functional; details: NCI-H1299
Procedure, shortened: (§3)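 H1299 non-small cell lung carcinoma cells exposed to compound for 24 h. Attached cells trypsinized, PBS-washed, fixed in ice-cold 70% ethanol for 30 min. Stained with 4 µg/ml propidium iodide in PBS with 1% Triton X-100 and 0.1 mg/ml RNase A. Analyzed by flow cytometry; phase percentages taken from DNA histograms.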

[3] = Cell cycle arrest in human H1299 cells assessed as accumulation at G2/M phase at 10 uM after 24 hrs by propidium iodide staining-based flow cytometry; type: functional; details: NCI-H1299; procedure, shortened: as §3
[4] = Cytotoxicity against human H1299 cells after 72 hrs by alamar blue assay; type: functional, cell-based; details: NCI-H1299, 72 h
Procedure, shortened: (§4)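 H1299, PC3, CL1-0, CL1-5 and MCF-7 cells exposed to compound for 72 h. Alamar blue added, then 6 h at 37 °C; absorbance at 570 and 600 nm. IC50 from median-effect analysis of dose-effect data at six or seven concentrations.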

[5] = Cell cycle arrest in human H1299 cells assessed as accumulation at G2/M phase at 5 uM after 24 hrs by propidium iodide staining-based flow cytometry; type: functional; details: NCI-H1299; procedure, shortened: as §3
[6] = Cell cycle arrest in human H1299 cells assessed as accumulation at sub-G1 phase at 5 uM after 24 hrs by propidium iodide staining-based flow cytometry; type: functional; details: NCI-H1299; procedure, shortened: as §3
[7] = Steady state clearance in Sprague-Dawley rat at 1 mg/kg, iv up to 24 hrs by LC-MS/MS analysis; type: ADME, organism-based; parameters: dose 1 mg/kg, route intravenous; details: in vivo, read-out: CLss
CCRF-CEM [8] = assay: Cytotoxicity against vinblastine-resistant human CCRF-CEM cells after 72 hrs by XTT assay; type: functional, cell-based
Procedure, shortened: (§5)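 CCRF-CEM leukemia cells and their taxol- or vinblastine-resistant sublines given compound for 72 h. XTT read-out: after phenazine methosulfate–XTT, 6 h at 37 °C, absorbance at 450 and 630 nm. IC50 from median-effect analysis of dose-effect data at six or seven concentrations.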

HCT-116 [9] = assay: Cytotoxicity against human HCT116 cells after 72 hrs by SRB assay; type: functional, cell-based; details: HCT-116, 72 h; procedure, shortened: as §1
[10] = Cytotoxicity against human CL1-0 cells after 72 hrs by alamar blue assay; type: functional, cell-based; details: CL1-0, 72 h; procedure, shortened: as §4
CCRF-CEM [11] = assay: Selectivity ratio of IC50 for vinblastine-resistant human CCRF-CEM cells to IC50 for human CCRF-CEM cells; type: functional
[12] = Cell cycle arrest in human H1299 cells assessed as accumulation at sub-G1 phase at 2.5 uM after 24 hrs by propidium iodide staining-based flow cytometry; type: functional; details: NCI-H1299; procedure, shortened: as §3
[13] = Cell cycle arrest in human H1299 cells assessed as accumulation at G1 phase at 10 uM after 24 hrs by propidium iodide staining-based flow cytometry; type: functional; details: NCI-H1299; procedure, shortened: as §3
PC-3 [14] = assay: Cytotoxicity against human PC3 cells after 72 hrs by alamar blue assay; type: functional, cell-based; details: PC-3, 72 h; procedure, shortened: as §4
[15] = Cell cycle arrest in human H1299 cells assessed as accumulation at sub-G1 phase at 10 uM after 24 hrs by propidium iodide staining-based flow cytometry; type: functional; details: NCI-H1299; procedure, shortened: as §3
PC-3 [16] = assay: Anticancer activity against human PC3 cells xenografted in athymic mouse assessed as tumor suppression at 40 mg/kg, iv Q2D for 3 days; type: functional; details: PC-3, 72 h; procedure, shortened: as §2
[17] = Cell cycle arrest in human H1299 cells assessed as accumulation at G1 phase at 5 uM after 24 hrs by propidium iodide staining-based flow cytometry; type: functional; details: NCI-H1299; procedure, shortened: as §3
CCRF-CEM [18] = assay: Cytotoxicity against human CCRF-CEM cells after 72 hrs by XTT assay; type: functional, cell-based; procedure, shortened: as §5
[19] = Cell cycle arrest in human H1299 cells assessed as accumulation at S phase at 5 uM after 24 hrs by propidium iodide staining-based flow cytometry; type: functional; details: NCI-H1299; procedure, shortened: as §3
CCRF-CEM [20] = assay: Cytotoxicity against taxol-resistant human CCRF-CEM cells after 72 hrs by XTT assay; type: functional, cell-based; procedure, shortened: as §5
PC-3 [21] = assay: Anticancer activity against human PC3 cells xenografted in athymic mouse assessed as tumor suppression at 30 mg/kg, iv Q2D for 4 days; type: functional; details: PC-3, 96 h; procedure, shortened: as §2
HCT-116 [22] = assay: Anticancer activity against human HCT116 cells xenografted in athymic mouse assessed as tumor suppression at 30 mg/kg, iv Q2D for 5 days; type: functional; details: HCT-116, 120 h; procedure, shortened: as §2
CCRF-CEM [23] = assay: Selectivity ratio of IC50 for taxol-resistant human CCRF-CEM cells to IC50 for human CCRF-CEM cells; type: functional
[24] = Cell cycle arrest in human H1299 cells assessed as accumulation at G2/M phase at 2.5 uM after 24 hrs by propidium iodide staining-based flow cytometry; type: functional; details: NCI-H1299; procedure, shortened: as §3
[25] = Cytotoxicity against human CL1-5 cells after 72 hrs by alamar blue assay; type: functional, cell-based; details: CL1-5, 72 h; procedure, shortened: as §4
[26] = Cell cycle arrest in human H1299 cells assessed as accumulation at G1 phase at 2.5 uM after 24 hrs by propidium iodide staining-based flow cytometry; type: functional; details: NCI-H1299; procedure, shortened: as §3
MX1 [27] = assay: Anticancer activity against human MX1 cells xenografted in athymic mouse assessed as complete tumor remission at 30 mg/kg, iv Q2D for 5 days measured after 70 days of tumor implantation; type: functional, organism-based; parameters: dose 30 mg/kg; procedure, shortened: as §2
[28] = Cell cycle arrest in human H1299 cells assessed as accumulation at S phase at 2.5 uM after 24 hrs by propidium iodide staining-based flow cytometry; type: functional; details: NCI-H1299; procedure, shortened: as §3
MCF7 = assay: Cytotoxicity against human MCF7 cells after 72 hrs by alamar blue assay; type: functional, cell-based; details: MCF7, 72 h; procedure, shortened: as §4
[29] = Mean residence time in Sprague-Dawley rat at 1 mg/kg, iv by LC-MS/MS analysis; type: ADME, organism-based; parameters: dose 1 mg/kg, route intravenous; details: in vivo

In the case of `CN(C)CCNC(=O)c1cccc(NC(=O)Nc2ccc(N(CCCl)CCCl)cc2)c1.Cl`, the IC50 (MX1 [1]) is reported as 570 nM, the inhibition (U-87MG ATCC) is reported as “Active” and the Activity (Nucleic Acid) is reported as “Active”. It also gave an Activity [2] of 5.2%, an Activity [3] of 62.3% and an IC50 [4] of 10.4 µM. The Activity [5] was 60.8%, the Activity [6] was 19.7% and the clearance [7] was 18 mL/min/kg. The IC50 (CCRF-CEM [8]) was 800 nM, the IC50 (HCT-116 [9]) was 690 nM and the IC50 [10] was 14.6 µM. The “Ratio IC50” value (CCRF-CEM [11]) was 6.2, the Activity [12] was 20% and the Activity [13] was 6.5%. The IC50 (PC-3 [14]) was 1880 nM, the Activity [15] was 26% and the inhibition in vivo at 40 mg/kg (PC-3 [16]) was greater than 99%. It also gave an Activity [17] of 10.7%, an IC50 (CCRF-CEM [18]) of 130 nM and an Activity [19] of 8.8%. It also gave an IC50 (CCRF-CEM [20]) of 1220 nM, an inhibition in vivo at 30 mg/kg (PC-3 [21]) greater than 99% and an inhibition in vivo at 30 mg/kg (HCT-116 [22]) greater than 95%. The “Ratio IC50” value (CCRF-CEM [23]) was 9.4, the Activity [24] was 55.9% and the IC50 [25] was 6.08 µM. For the same compound, the Activity [26] was 2.3%, the inhibition (MX1 [27]) was “Active” and the Activity [28] was 1.8%. It also gave an IC50 (MCF7) of 630 nM and an MRT [29] of 6.6 min.
